{"data": "Measured values of several laboratories", "note": "Lines come from different studies, so protocols differ."}
{"Compound": "Cc1nc(C)c(-c2ccc(Oc3ccc(OC(F)(F)F)cc3)cc2)c(OC(=O)N(CCNC(C)C)C(C)C)c1Br", "target or system": "HEK293", "test": "cell growth or viability", "measurement": "IC50", "result": "> 10 µM"}
{"Compound": "O=c1c2ccccc2[se]n1-c1ccccc1", "target or system": "HEK293", "test": "cell growth or viability, MTT", "conditions": "250 µM, 72 h", "measurement": "inhibition", "result": "64%"}
{"Compound": "NNC(=O)c1ccncc1", "target or system": "Mycolicibacterium phlei", "test": "microbial growth", "measurement": "MIC", "result": "> 8 µg/mL"}
{"Compound": "COc1cc(C)[nH]c(=O)c1CNC(=O)c1c(C)n([C@H](C)C2CCN(CC(F)(F)F)CC2)c2ccccc12", "target or system": "KARPAS-422", "test": "cell growth or viability", "conditions": "8 days", "measurement": "GI50", "result": "0.39 µM"}
{"Compound": "O=C(NC1CCC(CN2CCC(c3c[nH]c4ccccc34)CC2)CC1)c1cn(Cc2ccccc2)c2ccccc12 (stereo not shown)", "target or system": "HEK293", "test": "cell growth or viability", "measurement": "IC50", "result": "> 10 µM"}
{"Compound": "Cc1cccc2c(CNCC3(N4CCCC4)COC3)c[nH]c12", "target or system": "GBM6", "test": "cell growth or viability", "conditions": "30 µM, 48 h", "measurement": "viability", "result": "60.4%"}
{"Compound": "COc1nc2ccc(Br)cc2cc1[C@@H](c1ccccc1)[C@@](O)(CCN(C)C)c1cccc2ccccc12", "target or system": "Mycolicibacterium phlei", "test": "microbial growth", "measurement": "MIC", "result": "0.05 µg/mL"}
{"Compound": "CO[C@H]1/C=C/O[C@@]2(C)Oc3c(C)c(O)c4c(O)c(c(/C=N/N5CCN(C)CC5)c(O)c4c3C2=O)NC(=O)/C(C)=C\\C=C\\[C@H](C)[C@H](O)[C@@H](C)[C@@H](O)[C@@H](C)[C@H](OC(C)=O)[C@@H]1C", "target or system": "Mycobacterium avium", "test": "microbial growth", "conditions": "6 days", "measurement": "MIC", "result": "< 0.78 µM"}
{"Compound": "O=C(NC1CCC(CN2CCC(c3c[nH]c4ccccc34)CC2)CC1)c1[nH]c(=O)[nH]c(=O)c1F (stereo not shown)", "target or system": "HEK293", "test": "cell growth or viability", "measurement": "IC50", "result": "> 10 µM"}
{"Compound": "CO[C@H]1/C=C/O[C@@]2(C)Oc3c(C)c(O)c4c(O)c(c(/C=N/N5CCN(C)CC5)c(O)c4c3C2=O)NC(=O)/C(C)=C\\C=C\\[C@H](C)[C@H](O)[C@@H](C)[C@@H](O)[C@@H](C)[C@H](OC(C)=O)[C@@H]1C", "target or system": "Mycobacterium avium", "test": "microbial growth", "system": "ATCC25291", "measurement": "MIC", "result": "3.1 µg/mL"}
{"Compound": "COc1ccc(OC)c(C=CC(=O)NC2CCC(CN3CCC(c4c[nH]c5ccccc45)CC3)CC2)c1 (stereo not shown)", "target or system": "HEK293", "test": "cell growth or viability", "measurement": "IC50", "result": "> 10 µM"}
{"Compound": "COC(=O)C1=C(C)NC(C)=C(C(=O)OCCN(C)Cc2ccccc2)C1c1cccc([N+](=O)[O-])c1 (stereo not shown)", "target or system": "Vesicular stomatitis virus", "test": "viral entry, inhibitor", "system": "Vero C1008", "conditions": "pseudovirus", "measurement": "IC50", "result": "25 to 70 µM"}
{"Compound": "Cc1cccc2[nH]cc(CNCC3(N4CCCC4)COC3)c12", "target or system": "GBM6", "test": "cell growth or viability", "conditions": "30 µM, 48 h", "measurement": "viability", "result": "77.5%"}
